Measurements collected from several papers.
Protocols differ between the studies behind these lines.

| Compound | organism | assay | system | setting | endpoint | result |
| --- | --- | --- | --- | --- | --- | --- |
| CNC(=S)NN=Cc1ccc(OC)c(OC)c1 | Leishmania major | parasite growth | J774.A1 | 72 h, intracellular, amastigote | IC50 | 60 µM |
| C/C(=N\CCNCCNCC/N=C(\C)c1c(O)c2ccccc2oc1=O)c1c(O)c2ccccc2oc1=O | Aspergillus glaucus | microbial growth, broth dilution |  | 48 h | MIC | 125 µg/mL |
| CC1(C)S[C@@H]2[C@H](NC(=O)[C@H](N)c3ccccc3)C(=O)N2[C@H]1C(=O)O | Enterococcus faecalis | microbial growth, agar dilution | ATCC29212 |  | MIC | 64 µg/mL |
| COc1ccc(Nc2cnnc3ccc(-c4ccc(N5CCN(C)CC5)cc4)cc23)cc1Cl | Leishmania major | parasite growth |  | intracellular, amastigote | EC50 | > 22 µM |
| CN[C@H](CC(C)C)C(=O)N[C@H]1C(=O)N[C@@H](CC(N)=O)C(=O)N[C@H]2C(=O)N[C@H]3C(=O)N[C@H](C(=O)N[C@H](C(=O)O)c4cc(O)cc(O)c4-c4cc3ccc4O)[C@H](O)c3ccc(c(Cl)c3)Oc3cc2cc(c3O[C@@H]2O[C@H](CO)[C@@H](O)[C@H](O)[C@H]2O[C@H]2C[C@](C)(N)[C@H](O)[C@H](C)O2)Oc2ccc(cc2Cl)[C@H]1O | Enterococcus faecalis | microbial growth, broth dilution |  | clinical isolate | MIC90 | 2 µg/mL |
| CNC(=S)NN=Cc1ccc(OC)cc1 | Leishmania major | parasite growth, MTT |  | 72 h, promastigote | IC50 | 26.7 µM |
| COc1ccc(Nc2cnnc3ccc(-c4cnc(N5CCCN(C)CC5)nc4)cc23)cc1Cl | Leishmania major | parasite growth |  | intracellular, amastigote | EC50 | > 21 µM |
| CNC(=S)NN=Cc1ccc([N+](=O)[O-])cc1 | Leishmania major | parasite growth | J774.A1 | 72 h, intracellular, amastigote | IC50 | 177 µM |
| COc1ccc(Nc2cnnc3ccc(-c4ccc(N5CCN(C)CC5)cc4)cc23)nc1 | Leishmania major | parasite growth |  | intracellular, amastigote | EC50 | > 23 µM |
| COc1c(N2C[C@@H]3CCCN[C@@H]3C2)c(F)cc2c(=O)c(C(=O)O)cn(C3CC3)c12 | Enterococcus faecalis | microbial growth, broth dilution |  | clinical isolate | MIC90 | 1 µg/mL |
| CCCCCCCCCCCC[N+](C)(C)Cc1ccccc1 | Enterococcus faecalis | microbial growth |  |  | MIC | 63 µM |
| C=C[C@]1(C)C[C@@H](OC(=O)CS[C@@H]2C[C@H]3CC[C@@H](C2)N3C)[C@]2(C)[C@H](C)CC[C@]3(CCC(=O)[C@H]32)[C@@H](C)[C@@H]1O | Enterococcus faecalis | microbial growth, agar dilution | ATCC29212 |  | MIC | 128 µg/mL |
| S=C(NN=Cc1ccc(Br)cc1)Nc1cccnc1 | Leishmania major | parasite growth | J774.A1 | 72 h, intracellular, amastigote | IC50 | 627 µM |
| Cc1c2c(nn1C)CSCc1cc(n(C)n1)CSc1cc(c3ccccc3c1)OCCCc1c(C(=O)O)n(C)c3c-2c(Cl)ccc13 | Enterococcus faecalis | microbial growth, broth dilution |  | clinical isolate | MIC90 | 25 µM |
| CNC(=S)NN=Cc1ccc(C)cc1 | Leishmania major | parasite growth | J774.A1 | 72 h, intracellular, amastigote | IC50 | 1110 µM |
| CC(=O)N1CCN(c2ccc(OCC3COC(Cn4ccnc4)(c4ccc(Cl)cc4Cl)O3)cc2)CC1 (stereo not shown) | Aspergillus glaucus | microbial growth, broth dilution |  | 48 h | MIC | 7.8 µg/mL |

| Compound | organism | assay | system | setting | endpoint | result |
| --- | --- | --- | --- | --- | --- | --- |
| CN1CCN(c2ccc(-c3ccc4c(Nc5ncccn5)cnnc4c3)cc2)CC1 | Leishmania major | parasite growth |  | intracellular, amastigote | EC50 | > 12.6 µM |
| C/C(=N\C(=O)/N=C(\C)c1c(O)c2ccccc2oc1=O)c1c(O)c2ccccc2oc1=O | Aspergillus glaucus | microbial growth, broth dilution |  | 48 h | MIC | 62.5 µg/mL |
| CN1CCN(c2ncc(-c3ccc4c(Nc5ncccn5)cnnc4c3)cn2)CC1 | Leishmania major | parasite growth |  | intracellular, amastigote | EC50 | > 25 µM |
| C[C@@H]1[C@H](O)[C@@H](C)/C=C/C=C/C=C/C=C/C=C/C=C/C=C/[C@H](O[C@@H]2O[C@H](C)[C@@H](O)[C@H](N)[C@@H]2O)C[C@@H]2O[C@](O)(C[C@@H](O)C[C@@H](O)[C@H](O)CC[C@@H](O)C[C@@H](O)CC(=O)O[C@H]1C)C[C@H](O)[C@H]2C(=O)O | Leishmania major | parasite growth | J774.A1 | 72 h, intracellular, amastigote | IC50 | 17.5 µM |
| C[C@@H]1[C@H](O)[C@@H](C)/C=C/C=C/C=C/C=C/C=C/C=C/C=C/[C@H](O[C@@H]2O[C@H](C)[C@@H](O)[C@H](N)[C@@H]2O)C[C@@H]2O[C@](O)(C[C@@H](O)C[C@@H](O)[C@H](O)CC[C@@H](O)C[C@@H](O)CC(=O)O[C@H]1C)C[C@H](O)[C@H]2C(=O)O | Aspergillus fumigatus | microbial growth, broth dilution | AF293 | 48 h | MIC | 0.5 µg/mL |
| COc1ccc(Nc2cnnc3ccc(-c4cnc(N5CCN(C)CC5)nc4)cc23)cc1Cl | Leishmania major | parasite growth |  | intracellular, amastigote | EC50 | > 22 µM |
| CC(=O)NC[C@H]1CN(c2ccc(N3CCOCC3)c(F)c2)C(=O)O1 | Enterococcus faecalis | microbial growth, broth dilution |  | clinical isolate | MIC90 | 1 µg/mL |
| COc1ccc(C=NNC(=S)Nc2cccnc2)cc1OC | Leishmania major | parasite growth | J774.A1 | 72 h, intracellular, amastigote | IC50 | 886 µM |
| Cc1ccc(Nc2cnnc3cc(-c4ccc(N5CCN(C)CC5)cc4)ccc23)cn1 | Leishmania major | parasite growth |  | intracellular, amastigote | EC50 | > 24 µM |
| CC[C@H]1OC(=O)[C@H](C)[C@@H](O[C@H]2C[C@@](C)(OC)[C@@H](O)[C@H](C)O2)[C@H](C)[C@@H](O[C@@H]2O[C@H](C)C[C@H](N(C)C)[C@H]2O)[C@](C)(O)C[C@@H](C)/C(=N\OCOCCOC)[C@H](C)[C@@H](O)[C@]1(C)O | Enterococcus faecalis | microbial growth |  | clinical isolate | MIC50 | > 128 µg/mL |
| CN1CCCN(c2ncc(-c3ccc4nncc(Nc5cnccn5)c4c3)cn2)CC1 | Leishmania major | parasite growth |  | intracellular, amastigote | EC50 | > 24 µM |
| C/C(=N\C(=N)/N=C(\C)c1c(O)c2ccccc2oc1=O)c1c(O)c2ccccc2oc1=O | Aspergillus glaucus | microbial growth, broth dilution |  | 48 h | MIC | 125 µg/mL |
| CCCCCCCCN=c1ccn(CCCCCCCCCCn2ccc(=NCCCCCCCC)cc2)cc1 | Enterococcus faecalis | microbial growth |  |  | MIC | 0.5 µM |
| C/C(=N\NC(=O)/N=C(\C)c1c(O)c2ccccc2oc1=O)c1c(O)c2ccccc2oc1=O | Aspergillus glaucus | microbial growth, broth dilution |  | 48 h | MIC | 125 µg/mL |
| COc1ccc(C=NNC(=S)Nc2cccnc2)cc1 | Leishmania major | parasite growth, MTT |  | 72 h, promastigote | IC50 | 1000 µM |
